An excerpt weighted towards active compounds, which were near 2.4% of everything screened.
OPRM1-OPRD1 inv: inverse agonist of human OPRM1-OPRD1 heterodimerization. cell-based MOR-DOR heterodimer luminescence, inverse agonism. inhibition, % at 9.3 µM. 0.21% of 340,000 active. AID 504357; in the data active = inhibition above about 22%, passing the limit was not always enough
Target sequence (P35372 whole entry, looked up): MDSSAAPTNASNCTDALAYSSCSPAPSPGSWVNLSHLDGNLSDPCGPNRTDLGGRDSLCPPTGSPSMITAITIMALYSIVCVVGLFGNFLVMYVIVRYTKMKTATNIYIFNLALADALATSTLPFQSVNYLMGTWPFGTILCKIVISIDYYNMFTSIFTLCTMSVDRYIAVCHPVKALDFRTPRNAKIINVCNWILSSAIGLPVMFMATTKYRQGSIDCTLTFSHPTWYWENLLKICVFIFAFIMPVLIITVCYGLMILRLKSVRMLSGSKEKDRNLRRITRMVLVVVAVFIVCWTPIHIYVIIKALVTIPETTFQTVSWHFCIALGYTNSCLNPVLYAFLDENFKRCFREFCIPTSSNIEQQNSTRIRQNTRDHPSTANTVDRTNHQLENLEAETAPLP
Target sequence (P41143 whole entry, looked up): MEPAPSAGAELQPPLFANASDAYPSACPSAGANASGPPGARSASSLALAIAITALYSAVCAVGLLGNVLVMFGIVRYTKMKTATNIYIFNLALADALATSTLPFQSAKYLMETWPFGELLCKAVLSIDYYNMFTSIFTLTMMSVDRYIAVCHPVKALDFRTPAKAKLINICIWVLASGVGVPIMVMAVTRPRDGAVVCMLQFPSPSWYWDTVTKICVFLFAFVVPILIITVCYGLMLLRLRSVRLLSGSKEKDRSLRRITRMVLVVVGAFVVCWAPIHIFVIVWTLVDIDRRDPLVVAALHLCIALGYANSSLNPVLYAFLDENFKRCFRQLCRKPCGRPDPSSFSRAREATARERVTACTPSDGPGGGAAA
MC4R antagonist: antagonists of human melanocortin 4 receptor (MC4R) | P32245 | MC4R-expressing cells, MTII-stimulated cAMP, LANCE TR-FRET | inhibition, % at 6.5 µM | 0.48% of 360,000 active | AID 540295;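 active = inhibition above its plate's cutoff, the mean of tested wells on that plate plus 3 SD, cut at about 29% in these data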
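Test system: U2OS cells stably expressing human melanocortin 4 receptor (MC4R); also added: Melanotan II challenge; compound: 6.5 µM single dose; timing: 30-min compound preincubation, 1-h Melanotan II challenge, 1-h detection, room temperature; signal: Eu-cAMP/anti-cAMP TR-FRET, emission 671 nm; repeats: one well per compound, no replicates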
HTR5A inv ctr: HTR5A inverse agonism, opioid heterodimer counter-screen | 0.083% of 340,000 active | P47898 | inhibition, % at 9.3 µM | HTR5A cell line, luminescence; in the data active = inhibition mostly above about 23%, no sharp cut-off; inactive = mostly below about 18%
OPRM1-OPRD1 ag: OPRM1-OPRD1 heterodimerization agonism; P35372+P41143; cells, luminescence; activation, % at 9.3 µM; 0.3% of 340,000 active; AID 504326; in the data active = activation above about 18%
MC4R barr agon: agonists of human melanocortin 4 receptor (MC4R) beta-arrestin; U2OS MC4R beta-arrestin complementation, luminescence; percent of melanotan II response, DMSO zero; activation, % at 8.9 µM; 0.98% of 360,000 active; AID 540308; P32245;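 active = activation above a per-plate cutoff, the mean activation of sample wells on that plate plus 3 SD, cut at about 8% in these data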
HTR5A ag ctr: activates human HTR5A in OPRM1-OPRD1 agonist counter-screen; AID 504692; HTR5A agonist assay, luminescence, cell-based; 0.61% of 340,000 active; activation, % at 9.3 µM; in the data active = activation mostly above about 9.5%, no sharp cut-off; inactive = mostly below about 7.6%
MC4R barr ag: human MC4R beta-arrestin agonism confirmation; shares compounds with MC4R barr agon; U2OS MC4R beta-arrestin recruitment, luminescence; scaled DMSO 0%, Melanotan II 100%; activation, % at 8.9 µM; 31% of 2,400 active;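 active = mean activation across replicates above the hit cutoff set in the earlier primary screen, cut at about 8% in these data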
MOR-DOR barr ag: counter-screen for MC4R agonists: agonists of mu-delta opioid heterodimer; AID 602194; activation, % at 9.2 µM; U2OS PathHunter beta-arrestin, beta-gal luminescence; percent of deltorphin B response, DMSO zero; shares compounds with MC4R barr agon; 5.8% of 2,400 active;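 active = mean activation across replicates exceeds the hit threshold derived in the earlier primary screen, cut at about 18% in these data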
Hits are given with their value; – = inactive; · = no result shown.

SMILES	OPRM1-OPRD1 inv	MC4R antagonist	HTR5A inv ctr	OPRM1-OPRD1 ag	MC4R barr agon	HTR5A ag ctr	MC4R barr ag	MOR-DOR barr ag
CN(C(=O)c1cccc(NC(=O)Cc2ccc(NC(=O)C3CCN(C(=O)c4ccccc4)CC3)cc2)c1)C1CC1	–	–	–	–	–	–	·	·
N#Cc1ccccc1OCC(=O)Nc1nc(-c2ccccn2)cs1	·	–	·	·	–	·	·	·
S=C1NCCc2ccccc2C1c1ccccc1 (stereo unspecified)	–	–	–	–	–	–	·	·
COc1ccccc1C(=O)NC(=S)Nc1ccc(NC(=O)c2ccco2)cc1	–	–	–	–	11	–	–	–
O=C(NCc1ccc2c(c1)OCO2)Nc1ccc2ccccc2c1	·	–	·	·	11	·	–	–
Cc1cc(/C=N/n2c(COc3ccccc3C)nc3ccccc3c2=O)c(O)c([N+](=O)[O-])c1	–	–	–	–	–	–	·	·
COc1cc(NC(=O)c2ccc(C)cc2C)ccc1NC(=O)c1cc2ccccc2o1	–	–	–	–	12	–	16	–
CC(C)(C)C1CCc2onc(C(=O)Nc3ccc4c(c3)OCO4)c2C1 (stereo unspecified)	–	–	–	–	12	–	–	–
CCOC(=O)c1c(N)c2cc([N+](=O)[O-])ccc2n1C	–	–	–	–	16	–	–	–
CC1CC(C)CN(c2ncc3c(n2)CC(c2ccccc2Cl)CC3=O)C1 (stereo unspecified)	–	–	–	–	–	–	·	·
O=C(CSc1cc(Cl)ccc1Cl)NC1CCCc2ccccc21 (stereo unspecified)	–	–	–	–	13	–	–	–
O=C(NC(c1cccnc1)c1ccc2c(c1)OCO2)C1CCN(CCOc2ccc(Cl)cc2Cl)CC1 (stereo unspecified)	·	–	·	·	–	·	·	·
O=C1Nc2ccccc2Cc2ccccc21	·	–	·	·	–	·	·	·
Oc1ccc(Br)cc1/C=N/NC(=S)NCCc1ccccc1	–	–	–	–	–	–	·	·
COc1cc2c(-c3ccccc3O)nc3c(c(C)nn3-c3ccccc3)c2cc1OC	–	–	–	–	11	–	–	20
C#CCn1c(=NC(=O)c2cc(-c3cccs3)nc3ccccc23)sc2cc(S(N)(=O)=O)ccc21	–	–	–	–	20	–	10	–
O=C1OCCC1Sc1nc2ccccc2c(=O)n1Cc1ccccc1 (stereo unspecified)	–	–	–	–	–	–	·	·
S=C(NCc1ccccc1)NC1CCCc2ccccc21 (stereo unspecified)	·	–	·	·	–	·	·	·
CC1(c2cccs2)CC(c2cccs2)=C(C#N)C(=O)N1 (stereo unspecified)	–	–	–	–	–	–	·	·
O=C(Cc1c(O)c2ccccc2oc1=O)c1ccc(F)cc1	–	–	–	–	11	–	–	–
Cc1cccc(-c2nc(CS(=O)CC(=O)NCCc3ccc(Cl)cc3)c(C)o2)c1 (stereo unspecified)	–	–	–	–	–	–	·	·
COc1ccc(NC(=O)C2=CCN(S(=O)(=O)c3ccccc3)CC2)cc1OC	–	–	–	–	–	–	·	·
C/C(=N\Nc1ccc(S(N)(=O)=O)cc1[N+](=O)[O-])c1ccc2c(c1)OCO2	–	–	–	–	13.1	–	–	–
O=C(Nc1ccccc1-c1ccccc1)c1cc(C(F)(F)F)cc(C(F)(F)F)c1	–	–	–	–	17	–	–	–
NC(CCc1ccccc1)c1csc(Nc2ccc(C(F)(F)F)cn2)n1 (stereo unspecified)	·	–	·	·	17	·	–	–
SMILES	OPRM1-OPRD1 inv	MC4R antagonist	HTR5A inv ctr	OPRM1-OPRD1 ag	MC4R barr agon	HTR5A ag ctr	MC4R barr ag	MOR-DOR barr ag
Cc1ccc(C(=O)NCC(=O)Nc2cccc(C(F)(F)F)c2)cc1	–	–	–	–	15	–	–	–
Cc1cc(O)c(Sc2ncn[nH]2)cc1NS(=O)(=O)c1ccc(Cl)cc1	–	–	–	–	–	–	·	·
CCNC(=O)C1(C)CCN(C(=O)c2ccc(F)cc2Cl)C1 (stereo unspecified)	·	–	·	·	–	·	·	·
Cc1ccc(NC(=O)CN2C(=O)S/C(=C\c3cccn3C)C2=O)cc1	–	–	–	–	15	–	–	–
COc1ccccc1Cn1c(=S)[nH]c2cc(C(=O)N3CCCC(C)C3)ccc2c1=O (stereo unspecified)	·	–	·	·	–	·	·	·
CC(=O)Nc1ccc(Nc2nnc(-c3ccc(C)c(S(N)(=O)=O)c3)c3ccccc23)cc1	–	–	–	–	–	–	·	·
COc1ccc(C(C)=O)cc1COC(=O)c1cc2ccccc2cc1O	–	–	–	–	11	–	–	–
COc1ccc(C(=O)Nc2ccc(NC(=O)c3cccs3)c(OC)c2)cc1Cl	–	–	–	–	–	–	·	·
COC(=O)c1sccc1NC(=O)c1ccccc1C(=O)O	–	–	–	–	–	–	·	·
COc1ccc(C(O)c2cnc(C)n2Cc2ccccc2)cc1 (stereo unspecified)	·	–	·	·	–	·	·	·
COc1ccc(N(C)S(=O)(=O)c2cccc(C(=O)N(C)Cc3ccc(C)o3)c2)cc1	–	–	–	–	–	–	·	·
O=C(NN1CCCCC1)c1cnn2c(C(F)F)cc(-c3ccccc3)nc12	–	–	–	–	–	–	·	·
COc1ccccc1Nc1nnc(SCC(=O)NC(=O)Nc2ccc3c(c2)OCCO3)s1	–	–	–	–	17	–	–	–
CCOc1ccc(Cn2c3ccc(OC)cc3c3nc4ccccc4nc32)cc1	–	–	–	–	30	–	38	–
O=C(CSc1nccc(-c2ccc(Br)cc2)n1)NCCc1ccccc1	–	–	–	–	12	–	–	–
O=C(O)C1CCc2nc(NCc3ccccc3)nc(NCc3ccccc3)c2C1 (stereo unspecified)	–	–	–	–	–	–	·	·
CC(C)CC(N)c1csc(Nc2ccc(C(F)(F)F)cn2)n1 (stereo unspecified)	·	–	·	·	10	·	26	–
Cc1ccc(C(=O)NC(C)c2ccc(F)cc2)cc1 (stereo unspecified)	–	–	–	–	–	–	·	·
Oc1cc(OCc2ccccc2)ccc1-c1[nH]ncc1-c1ccccc1	–	–	–	–	13	–	–	–
Clc1ccccc1/C=N/NC1=Nc2cccc3cccc1c23	–	–	–	–	18.3	11.9	25.2	–
Cc1ccnc2nc(C(=O)Nc3nc4ccccc4s3)nn12	–	–	–	–	–	–	·	·

Source: PubChem BioAssay
